Compound activity as filed in PubChem.
In the library only some 3.7% were active in any assay of this set; here they are far more common.
Mdm2 ligase inh – inhibitors of human Mdm2 E3 ubiquitin ligase; signal enhancement, % at 5 µM; cell-based MDM2 ubiquitination luciferase reporter, 2 h; 0 = plate control, 100 = twice control, blank-subtracted; 0.11% of 210,000 active; Q00987; AID 1230;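 active = signal enhancement of 30% or more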;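 note: luminescence tracks abundance of the self-degrading MDM2-luciferase fusion protein; higher signal means inhibition of MDM2 E3 ligase activity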
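Test system: stable mammalian line carrying autodegrading MDM2–luciferase fusion reporter; quantity: 2000 cells in each well; times: 4 h cell settling then 2 h compound exposure, 37 °C; detection: luminescence with SteadyLite reagent, 15 min at room temperature; evaluation: percent signal gain over controls, blank-subtracted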
Mdm2 MdmX PPI – disrupts the human Mdm2-MdmX interaction. O15151+Q00987. SaOS-2 split-luciferase Mdm2/MdmX complementation, luminescence. inhibition, % at 8 µM. 3% of 330,000 active. AID 485346;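 active = inhibition of at least 50% at 8 µM in the primary screen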
Dynein cargo inh – blocks dynein driven cargo transport along microtubules. 3617.4 mouse cells, GR-EGFP nuclear translocation imaging; test concentration mostly 20 µM; stimulated with dexamethasone, 1 µM; hits give low values. z-score, hits read low. 0.47% of 220,000 active;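 active = plate z-score of nuclear minus cytoplasmic receptor signal below a set negative limit, without overly bright fluorescence or cell loss, cut at about -3.5 in these data, passing the limit was not always enough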;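 note: z-score of nuclear minus cytoplasmic ring GR-EGFP intensity difference per well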
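Buffer or medium: Induction medium lacking tetracycline, stripped serum | Also added: Dexamethasone agonist, 1.0 µM final, for 30 min | Timing: 48 h induction, 1 h compound, 30 min dex at 37 °C | Detection: Formaldehyde fixation, Hoechst nuclear stain, 10x automated fluorescence imaging | Measure: Nuclear versus cytoplasmic GR-EGFP signal, averaged per well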
CHOP UPR activ – apoptotic UPR (CHOP) activation | activation, % at 10 µM | 0.34% of 330,000 active | AID 449763 | CHO-CHOP luciferase reporter, luminescence; percent of tunicamycin response over DMSO baseline;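 active = at 10 µM dose, activation of 40% or more, normalized to positive control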
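System: CHO-CHOP luciferase reporter cell line | Buffer or medium: F12 medium containing 10% fetal bovine serum | Doses: One dose, 10 µM in 0.5% DMSO | Times: 6 h compound exposure at 37 °C after overnight seeding | Signal: Luciferase luminescence | Read-out: % activation vs tunicamycin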
B2AR ag – activates human beta-2 adrenergic receptor causing internalization | Am2.2-beta2AR cells, FAP receptor internalization, flow cytometry | response, % (test concentration not listed) | P07550 | 0.43% of 340,000 active;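 active = response above a set limit, near 3 SD of response in nonfluorescent compounds, cut at about 42% in these data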
Target sequence (P07550 whole entry, looked up): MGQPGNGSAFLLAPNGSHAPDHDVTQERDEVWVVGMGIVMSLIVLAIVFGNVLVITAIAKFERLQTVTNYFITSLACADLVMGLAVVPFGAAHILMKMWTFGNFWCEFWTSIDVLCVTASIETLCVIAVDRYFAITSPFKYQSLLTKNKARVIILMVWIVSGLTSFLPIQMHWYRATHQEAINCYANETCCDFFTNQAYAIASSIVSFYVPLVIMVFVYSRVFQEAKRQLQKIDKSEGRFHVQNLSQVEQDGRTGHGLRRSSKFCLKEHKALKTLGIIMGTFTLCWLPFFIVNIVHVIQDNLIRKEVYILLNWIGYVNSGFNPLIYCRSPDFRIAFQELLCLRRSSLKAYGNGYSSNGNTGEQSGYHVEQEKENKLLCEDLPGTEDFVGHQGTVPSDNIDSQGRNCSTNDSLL
XBP1 UPR activ – activators of adaptive arm of unfolded protein response (XBP1). AID 463104. 0.33% of 330,000 active. CHO-XBP1 luciferase reporter, IRE1-XBP1 UPR activation, luminescence; percent of tunicamycin response, DMSO as zero. activation, % at 20 µM;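 active = versus positive control, 20 µM dose yields 30% or more activation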
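Material – CHO cell line with stable XBP1 luciferase reporter · Buffer or medium – F12 plus 10% FBS · Compound – single point, 20 µM final compound, 1% DMSO · Schedule – 16-18 h cell attachment at 37 °C, then 6 h compound exposure · Signal – Steady-Glo luminescence read · Benchmarks – high control tunicamycin 10 µg/mL final, low control DMSO vehicle only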
Mdm2-MdmX conf – human Mdm2/MdmX binding inhibition, confirmed; 55% of 10,000 active; AID 489028; shares compounds with Mdm2 MdmX PPI; luminescent assay; inhibition, % at 8 µM; in the data active = inhibition above about 40%
FLuc counter – full-length luciferase inhibition in Mdm2/MdmX counter-screen; shares compounds with Mdm2 MdmX PPI; SaOS-2 full-length luciferase counterscreen, luminescence; inhibition, % at 8 µM; 77% of 6,200 active;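 active = mean inhibition at 8 µM reaching about 37%, which flags the compound as non-specific, limit read from the data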;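 note: p53-null SaOS-2 cells with luciferase driven by a doxycycline-inducible promoter; compound on cells about two nights before reading with doxycycline added after day one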
Large screens that a line does not name were inactive (follow-up assays come after a bar, where shown).

CCOc1ccc(C(=O)NC(=S)Nc2ccccn2)cc1[N+](=O)[O-]	Mdm2 MdmX PPI 88 | Mdm2-MdmX conf inactive
CCc1nnc(NC(=O)CSc2nc3cccnc3n2C2CCCCC2)s1	none
CC(=O)Nc1ccc(NC(=O)c2cc(=O)c3cc(C)cc(C)c3o2)cc1	Mdm2 MdmX PPI 67.2 (no result: Mdm2 ligase inh, Dynein cargo inh) | Mdm2-MdmX conf 54.2 | FLuc counter 89.8
Cc1ncc(COCc2ccccc2)c(CO)c1OCc1ccccc1	none (no result: Mdm2 ligase inh, Mdm2 MdmX PPI, Dynein cargo inh, CHOP UPR activ, XBP1 UPR activ)
CCN1CCN(c2cc(C)c3cc(NC(=S)N4CCOCC4)ccc3n2)CC1	none
O=C(NCC1CCCCC1)C1(CC2CC(c3cccc(Br)c3)=NO2)CCNCC1 (centres undefined)	Mdm2 MdmX PPI 79 (no result: Mdm2 ligase inh, Dynein cargo inh) | Mdm2-MdmX conf inactive
COc1ccc(OC)c(/C=C/c2ccc3cccc(O)c3n2)c1	Mdm2 MdmX PPI 93.1 (no result: Mdm2 ligase inh, Dynein cargo inh) | Mdm2-MdmX conf inactive
CCOC(=O)c1cc(C#N)c(Nc2ccc(C)cc2)nc1C(F)(F)F	none
CC(=O)c1ccc(NC(=O)c2cnsn2)cc1	none
O=C(NCC1CCCCC1)C1(CC2CC(c3ccc(Cl)cc3)=NO2)CCNCC1 (centres undefined)	Mdm2 MdmX PPI 67 (no result: Mdm2 ligase inh, Dynein cargo inh) | Mdm2-MdmX conf inactive
Cn1c(=O)c2nc(NCc3ccccc3)cnc2n(C)c1=O	none
COc1ccc(OC)c(C(C[N+](=O)[O-])c2c(C)cc3ccccn23)c1 (centres undefined)	Mdm2 MdmX PPI 68 (no result: Mdm2 ligase inh, Dynein cargo inh) | Mdm2-MdmX conf 49 | FLuc counter inactive
Cc1ccc(C(=O)Nc2ncccc2C)cc1S(=O)(=O)N1CCCCC1	none (no result: Mdm2 ligase inh, Dynein cargo inh)
Cc1nc(N2CCc3ccccc3C2)[nH]c(=O)c1Cc1ccccc1	none
CCCN(CCC)c1nc2ccccc2n2c(C)nnc12	none
Cc1ccc(N/C(N)=N/c2nc(CSc3nnc(N)s3)cc(=O)[nH]2)cc1	none
COc1cc(OC)c(C=CC(=O)c2ccccc2O)c(OC)c1	none (no result: Mdm2 ligase inh, Mdm2 MdmX PPI, Dynein cargo inh, CHOP UPR activ, XBP1 UPR activ)
CN(CC(=O)Nc1sccc1C(N)=O)S(=O)(=O)c1ccc(Cl)cc1	none (no result: Mdm2 ligase inh, Dynein cargo inh)
CCc1ccc(N(CC(=O)NCc2ccco2)C(=O)CCC(=O)Nc2nccs2)cc1	none (no result: Mdm2 ligase inh, Dynein cargo inh)
Cc1sc2nc(C3CC3)nc(SCC(=O)N3c4ccccc4CC3C)c2c1C (centres undefined)	Mdm2 MdmX PPI 85 | Mdm2-MdmX conf 90 | FLuc counter 53
O=C1c2cccc3cccc(c23)C(=O)N1CCN1CCN(CC(O)COc2ccc3ccccc3c2)CC1 (centres undefined)	Mdm2 MdmX PPI 67 | Mdm2-MdmX conf inactive
Nc1ccc2c(c1)OC1(CCCC1)O2	Mdm2 MdmX PPI 70 | Mdm2-MdmX conf 80 | FLuc counter 37
Cc1ccc(C(=O)C[n+]2cc(-c3ccc(C)cc3)n3c2CCCCC3)cc1	Mdm2 MdmX PPI 53 | Mdm2-MdmX conf 54 | FLuc counter 48
Nc1nsc2ccccc12	Mdm2 MdmX PPI 61.2 | Mdm2-MdmX conf inactive
O=C1/C(=C/c2ccco2)SC(=S)N1CCC(=O)N1CCCCC1CCO (centres undefined)	none (no result: Mdm2 ligase inh, Dynein cargo inh)
